Test: Toxicity liver stage against HepG2, at 10uM
Format: cell-based
Set-up: test concentration 10 uM, cell line HepG2-A16-CD81EGFP
Conditions: human, HepG2-A16-CD81EGFP cells; read-out: INHIBITION
Procedure, shortened: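 Uninfected HepG2-A16-CD81EGFP cells, 3 × 10^3 per well, 1536-well, plated on prespotted compound at 10 μM final, parasite-free screening media added to match infected plates; puromycin 10 μM positive, DMSO 0.5% negative; run in parallel with 48 h PbLuc assay at 37 °C, 5% CO2; viability by CellTiter-Glo luminescence, normalized to controls.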

SMILES	cytotoxicity at 10 µM
Cc1c(C)n2c(SCC(=O)N3CCOCC3)nnc2[nH]c1=O	3.26%
Cn1c(=O)c2sccc2n(Cc2ccccc2)c1=O	4.84%
COc1cc(CN2CCCC2c2cccc(F)c2)cc(OC)c1OC (configuration not stated)	-2.03%
Cc1cc(C(=O)N2CCN(c3nc4ccccc4s3)CC2)no1	-110%
O=C(O)C1CCCN(c2nc3c(-c4ccccc4)csc3c(=O)[nH]2)C1 (configuration not stated)	-10.1%
CC(C)CNC(=O)c1cn(C(C)C)cc2c(=O)[nH]nc1-2	0.583%
C1CCN(c2nc(N3CCOCC3)nc3[nH]nnc23)CC1	8.95%
O=C(Cn1ccc2ccccc21)N1CCC(Oc2ncccc2Br)CC1	4.51%
O=C(NC1CCC1)[C@H]1C[C@H]2NCCO[C@@H]2C1	-131%
COc1cc(C(=O)NC(C)C)nc2c(C)cc(F)cc12	2.43%
CCOCC1CN(S(C)(=O)=O)Cc2cnn(C)c21 (configuration not stated)	-15.4%
O=C(CC1CC1)NCc1cc(=O)n2c(n1)CN(Cc1ccoc1)CCC2	-20.6%
Cc1ccc(CN2C(=O)CCC2C(=O)Nc2cnn(C)c2)o1 (configuration not stated)	-3.72%
COCC(=O)N1CCCCC1c1nc(C)c2c(n1)N(C1CC1)C(=O)CC2 (configuration not stated)	-1%
CN1CCC(Cc2cc(N(C)C)ncn2)C1 (configuration not stated)	3.19%
COc1ccccc1C1(O)CCCN(C(=O)c2cnc(SC)nc2)C1 (configuration not stated)	7.27%
Cc1noc(C)c1-c1cccc(CC2CCN(C(=O)CN)C2)n1 (configuration not stated)	-3.36%
Cc1cccc(Nc2nccnc2C2CCCN(CC(=O)N(C)C)C2)n1 (configuration not stated)	-3.03%
Cc1n[nH]c(C)c1-c1nccnc1CC1CCN(C(C)C)CC1	-5.36%
CC1CCCCN1c1nc2c(c(=O)[nH]1)CCN(Cc1ccccn1)C2 (configuration not stated)	-10.7%
COc1cnc(C2(O)CCN(C(=O)c3scnc3C)CC2)c(OC)n1	-6.41%

SMILES	cytotoxicity at 10 µM
Cc1nccn1-c1cccc(C2CCCN(C3CCCC3)C2)n1 (configuration not stated)	-12.7%
Cc1cncc(C2CCCN(C(=O)c3cn(C)nc3C)C2)n1 (configuration not stated)	-7.91%
CC(=O)N1CCCC(c2cccc(-n3ccnc3)n2)C1 (configuration not stated)	-9.08%
COc1ccc(CN2C[C@@H](O)[C@](O)(CNC(=O)c3ccccn3)C2)cc1	8.46%
Fc1ccc(CN2CCC(c3nccnc3-n3ccnc3)CC2)cc1	-0.259%
CC(=O)Nc1ccc(CNC2COc3c2ccc(C)c3C)cc1 (configuration not stated)	6.56%
OCc1cccc(OCc2ccon2)c1	0.266%
CCc1cc(=O)[nH]c(-c2ccc(NCCC(C)O)nc2)n1 (configuration not stated)	-127%
CC(CC(=O)N1CCN(c2cnccn2)CC1)c1ccc(F)cc1 (configuration not stated)	-48%
Cc1nc(-c2ccc(CC(=O)N3CCNC(=O)C3)cc2)cs1	6.14%
CC(=O)NCCCNCc1ccc(Cl)c2cccnc12	-3.17%
CSCC(CCO)NC(=O)Nc1cccc(Br)c1C (configuration not stated)	-3.7%
CCN(C(=O)c1ccc2nncn2c1)C(C)Cc1ccc(OC)cc1 (configuration not stated)	-5.53%
CC(=O)c1ccc(OCC(=O)NS(=O)(=O)c2ccc(Cl)s2)cc1	1.77%
CC(C)N(Cc1ccccn1)C(=O)CCC(=O)c1ccc(F)cc1F	-0.535%
CC(C)OCCN1CCN(c2ccc(Cl)cn2)CC1	-1.67%
COc1ccccc1CNCc1nn(-c2ccccc2)c2c1CCC2	34.4%
COc1ccc2c(c1)CC(NCCCn1cc(C)cn1)CC2 (configuration not stated)	18%
CC1(C)Cc2ccc(C(=O)NC3CCS(=O)(=O)C3)c(O)c2O1 (configuration not stated)	0.329%
O=C(CCC1CCCO1)NCCCC(=O)Nc1ccc(Cl)cc1 (configuration not stated)	-0.649%
CN(C)c1ncc(CNC(=O)Nc2ccccc2C(F)(F)F)n1C	-55.3%

SMILES	cytotoxicity at 10 µM
CN(Cc1ccc(F)cc1)C(=O)NCC1(N2CCOCC2)CCSC1 (configuration not stated)	-21.9%
O=C(NCCOc1ccc(F)c(F)c1)NCc1ccncc1	-8.25%
N#Cc1ccc(OCCNc2cccc(C(=O)N3CCOCC3)c2)cc1	-2.96%
O=C(Nc1cccc(CN2CCOC2=O)c1)N1CCSCC1	-11.3%
CCc1cnc(CN(C)C2CCN(CCS(C)(=O)=O)C2)o1 (configuration not stated)	-3.94%
CN(C)C(=O)N1CC(C(=O)NCC2CC2)C2(CCOCC2)C1 (configuration not stated)	-95.1%
Cc1nc(COC[C@@H]2CC[C@H]3[C@H](CCN3C(=O)C3CC3)O2)cs1	-73.9%
O=C1CC(c2cccnc2)C2(CCN(C(=O)N3CCOCC3)CC2)N1 (configuration not stated)	-79.5%
C[C@H]1CN(C(=O)N(C)C)C[C@@]12CCN(c1ccsc1)C2=O	-73.1%
CC(C)Nc1ncnc2c1CCN(C(=O)CN(C)C)CC2	-70.9%
Cc1cccc(C(=O)N2Cc3ccccc3C3(CCN(C)CC3)C2)n1	-73.5%
CC(=O)N1CCC(n2nccc2-c2cnc(N)nc2)CC1	1.3%
Cc1cc2c(=O)n(CCSc3cnn[nH]3)cnc2s1	10.1%
Cc1ccccc1C(Nc1ncnc2c1CCNC2)c1ccccc1 (configuration not stated)	7.78%
CCOCc1nccc(-c2ccc(OCC)c(C(=O)O)c2)n1	2.55%
Cc1nccc(N2CC[C@@H]3[C@@H](CCC(=O)N3CCc3ccccc3)C2)n1	2.19%
N[C@H]1CN(C(=O)c2ccc(CO)cc2)C[C@@H]1C1CC1	2.56%
COC(=O)CCNC(=O)c1coc(COc2ccc(F)cc2)n1	-4.1%
CSCCc1nc(C(C)C)nn1-c1ccncc1C	1.63%
CCN(C)CC(=O)N1CCC(c2cc(N3CCOCC3)nc(C)n2)CC1	6.9%
COCc1nc(CN2CC(=O)N(C)c3ccccc3C2=O)no1	-6.03%

SMILES	cytotoxicity at 10 µM
Cc1cccc(-c2ncc(CNC(C)Cc3ccncc3)cn2)c1 (configuration not stated)	-8.18%
Cc1cc(C(=O)N2CCNC(c3ccccc3)C2)c2ccc(F)cc2n1 (configuration not stated)	3.09%
Cc1cnccc1NCCn1ccnc1C1CCOC1 (configuration not stated)	3.8%
N#Cc1ccc(C(=O)N2C[C@@H](CN3CCCC3)C[C@H](CO)C2)cc1	-2.86%
Cc1cc(N2CCN(Cc3ccccc3)CC(O)C2)cc(C)n1 (configuration not stated)	-17.4%
CCN1CC2(CCC1=O)CCN(C(=O)c1ccc(Cl)cc1O)CC2	-12.8%
CN1CC(c2ccccc2)CC12CCN(C(=O)c1ccc(F)cc1)CC2 (configuration not stated)	-12.1%
CCC1CCCN(Cc2nc(N)c3ccccc3n2)C1 (configuration not stated)	-11.2%
COc1ccc(CCCC(=O)N2CCCC(n3cccn3)C2)cc1 (configuration not stated)	-7.36%
COc1ccccc1CC(=O)N1CCC(NCc2cc[nH]c2)CC1	0.593%
COc1cc2c(cc1CNC(Cc1cccs1)c1nccs1)OCCO2 (configuration not stated)	-1.6%
COCCN1C(=O)CC[C@@H]2[C@H]1CCN2Cc1ccc(C)s1	-70.4%
CCN(CC)Cc1cn2c(n1)CN(C(=O)c1cnccn1)CC2	6.15%
Cc1noc(C)c1C(=O)N1Cc2ncn(C)c2C(COCC(C)C)C1 (configuration not stated)	-105%
O=C(NCc1ccccn1)[C@H]1COC[C@H]2CN(CC3CC3)C[C@H]21	-80.8%
Cc1cccc(CN2C[C@@H]3CN(C4CCOCC4)C[C@@H]3C2=O)c1	-130%
Cc1ccsc1C(=O)N1CC[C@@H](N(C)C)[C@@H]1Cc1cnn(C)c1	-77.6%
CN1CCNC(=O)C12CCN(Cc1ccco1)CC2	-81.3%
CCOCC1CN(CCN2CCCCC2)Cc2cnn(C)c21 (configuration not stated)	-99.9%

Reference: ChEMBL document CHEMBL4513216, “Probing the Open Global Health Chemical Diversity Library for Multistage-Active Starting Points for Next-Generation Antimalarials” (ACS Infect Dis, 2020)
